# Screening results: PubChem, Sanford-Burnham Center for Chemical Genomics
# mIAP activ: activators of mouse IAP, primary screen, biochemical, luminescence, uHTS; 330,000 compounds, 0.24% hits; activation factor at 10 µM; muIAP, CDP-Star luminescence, 30 min; stronger effect = higher value; 1 = vehicle-only enzyme signal, 0 = enzyme-free wells; intestinal alkaline phosphatase [Mus musculus];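 active = activation factor of at least 2 at 20 µM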
#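 Assay system: mouse IAP enzyme; reagent: chemiluminescent substrate CDP-Star; dosing: test compounds delivered from DMSO solution; schedule: 30 min at room temperature; measured by: luminescence from enzymatic CDP-Star hydrolysis; controls: DMSO-only wells and no-enzyme negative control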
# hIAP inh: human IAP inhibitors, primary screen, biochemical, luminescence, uHTS. Intestinal-type alkaline phosphatase (Homo sapiens), P09923. 330,000 compounds, 0.12% hits. inhibition, % at 10 µM. purified IAP, CDP-Star luminescence, 30 min;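 active = inhibition reaching a set limit with compound at 10 µM in the primary screen, cut at about 35% in these data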;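 also: plate controls were DMSO wells with enzyme for no effect and no-enzyme buffer wells for full effect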
# Target sequence (P09923 whole entry, looked up): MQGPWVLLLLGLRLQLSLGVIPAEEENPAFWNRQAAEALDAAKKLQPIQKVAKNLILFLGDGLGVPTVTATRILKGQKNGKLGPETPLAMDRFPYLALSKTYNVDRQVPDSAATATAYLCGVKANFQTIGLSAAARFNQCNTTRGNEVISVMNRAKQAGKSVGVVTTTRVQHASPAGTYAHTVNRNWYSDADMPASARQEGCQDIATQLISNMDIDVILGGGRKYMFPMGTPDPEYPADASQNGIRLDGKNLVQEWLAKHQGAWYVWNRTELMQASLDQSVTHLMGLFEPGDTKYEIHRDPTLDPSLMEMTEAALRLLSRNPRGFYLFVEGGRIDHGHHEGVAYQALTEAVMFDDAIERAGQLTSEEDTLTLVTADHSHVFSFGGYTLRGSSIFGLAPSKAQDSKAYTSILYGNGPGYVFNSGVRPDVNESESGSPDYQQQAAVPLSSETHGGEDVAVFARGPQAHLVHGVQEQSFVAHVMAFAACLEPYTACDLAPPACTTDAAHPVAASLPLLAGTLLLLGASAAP
# hIAP activ: human IAP activators, primary screen, biochemical, luminescence, uHTS; Intestinal-type alkaline phosphatase (Homo sapiens), P09923; purified human IAP, CDP-Star luminescence, 30 min; stronger effect = higher value; 1 = vehicle-only enzyme, 0 = enzyme-free background; activation factor at 10 µM; 330,000 compounds, 0.16% hits; AID 2524, 2010;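 active = activation factor of the enzyme at least 2-fold when tested at 20 µM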
# bIAP inhibitor: bovine intestinal alkaline phosphatase inhibitors, primary screen, selectivity assay for TNAP inhibitor project, biochemical, bovine IAP, CDP-star luminescence; alkaline phosphatase, intestinal [Bos taurus]; inhibition, % at 20 µM; purified bovine IAP, 30 min; 190,000 tested, under 10 active;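 active = over 50% inhibition of intestinal alkaline phosphatase at 20 µM in the single-dose screen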
#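 System: purified bovine intestinal alkaline phosphatase (IAP) enzyme; Input: IAP diluted 1/65,000,000 in the well; Measured by: CDP-star luminescence signal; Compound dosing: 20 µM single dose; Incubation: 30 min reaction at room temperature.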
# mIAP block: inhibitors of mouse IAP, primary screen, biochemical, luminescence, uHTS. intestinal alkaline phosphatase [Mus musculus]. purified mouse IAP, CDP-Star luminescence, 30 min. inhibition, % at 10 µM. 330,000 compounds, 0.2% hits;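 active = inhibition of at least 40% at 10 µM in the primary screen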;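 also: plate controls were DMSO with enzyme for no effect and no enzyme wells for full effect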
# bIAP act: bovine intestinal alkaline phosphatase activators, primary screen, biochemical, bovine IAP, CDP-star luminescence. alkaline phosphatase, intestinal [Bos taurus]. purified bovine IAP, 30 min; stronger effect = higher value; fold of DMSO-control signal, blank-subtracted. activation factor at 20 µM. 200,000 compounds, 0.17% hits. AID 1016, 2008;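 active = activation factor of 2 or more at 20 µM, a signal rise over negative controls twice the positive control's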
# mIAP inh confirm: inhibitors of mouse IAP, confirmation, biochemical, luminescence, single concentration; shares compounds with mIAP block; purified mouse IAP, CDP-Star luminescence, 30 min; inhibition, % at 10 µM; 11,000 compounds, 4.7% hits;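 active = inhibition of at least 40% at 10 µM in either of the two replicates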;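 also: plate controls were DMSO wells with enzyme for no effect and buffer wells lacking enzyme for full effect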
# Numbers without * were called inactive; / = no result shown. Only some compounds are listed: those with a hit (about 0.72% of all), similar ones and a draw of the others.
SMILES,mIAP activ,hIAP inh,hIAP activ,bIAP inhibitor,mIAP block,bIAP act,mIAP inh confirm
Nc1nnc(CC(=O)N/N=C/c2cc([N+](=O)[O-])cc(Br)c2O)s1,0.53,-9,1.1,-19,48*,1.2,46*
CCOC(=O)C(C)Sc1nc2c(c(=O)[nH]c(=O)n2C)n1C/C=C(/C)Cl (stereo not given),0.32,13,0.87,-10,68*,1.1,71*
COc1cccc(NC(=O)Nc2ccc3c(c2)CCC3)c1,4.4*,-52,1.5,/,-336,/,-190
COc1ccc(N(CC(=O)NCc2cccnc2)S(=O)(=O)c2c(C)nn(C)c2C)cc1,1.1,24,0.77,7,-7,0.9,/
O=C(Nc1ccc(Cl)cc1Cl)NC1CCN(S(=O)(=O)c2ccc(F)cc2)CC1,5.4*,-68,1.7,/,-443,/,-116
CC(=O)Nc1cccc(C(=O)NC(C)c2ccc(S(N)(=O)=O)cc2)c1 (stereo not given),0.92,3,0.97,15,8,0.9,/
CSc1ccc(/C=C(/NC(=O)c2ccccc2)C(=O)NCCN2CCOCC2)cc1,1,4,0.96,/,-2,/,/
O=C(Nc1ccccc1)Nc1cc(Cl)cc(Cl)c1,4.8*,-19,1.2,12,-384,0.9,-241
CC1(C)OC(=O)C(=Cc2ccc(-c3ccc(S(N)(=O)=O)cc3)o2)C(=O)O1,0.36,1,0.99,-16,64*,1.2,79*
O=Cc1cccc(OC(=O)/C=C/c2ccco2)c1,0.51,4,0.96,/,49*,/,57*
CCN1C(=O)/C(=C2\SC(=S)N(NC(=O)c3ccccc3O)C2=O)c2ccccc21,0.49,-75,1.8,/,51*,/,47*
CCN(CC)C(=O)c1ccc(/C=C/c2c[nH]c3ccccc23)[n+](C)c1,0.9,-2,1,0,10,1,/
Cc1ccc(NC(=O)NCC2CCN(Cc3cccc(Cl)c3)CC2)c(Cl)c1,3.5*,-46,1.5,-20,-246,1.2,-120
CC(C)c1c(C(=O)N/N=C/c2ccc3c(c2)OCO3)nnn1-c1nonc1N,0.98,-10,1.1,/,2,/,/
CCCOc1ccc(C(=O)NNC(=S)NC(=O)c2ccccc2)cc1,0.93,-27,1.3,/,8,/,/
Cc1cc(C)cc(NC(=O)Nc2ccc3c(c2)N(C)C(=O)CS3)c1,4*,-42,1.4,0,-298,1,-154
O=C(Nc1ccccc1-c1ccccc1)NC1CC2CCCC(C1)N2Cc1ccc(F)cc1 (stereo not given),5*,-85,1.8,-483,-405,5.8*,-270
O=C(Cc1cccc2ccccc12)N/N=C/c1ccc(F)cc1,1,4,0.96,4,-3,1,/
Cc1ccccc1OCC(=O)Nc1ccc(N2CCN(C)CC2)c(Cl)c1,1.1,0,1,/,-9,/,/
CC(NC(=O)Nc1ccc(Cl)cc1)c1ccccc1 (stereo not given),3.3*,12,0.88,/,-228,/,-111
Cc1ccc(C)c(NS(=O)(=O)c2ccc3[nH]c(=O)oc3c2)c1,0.16,-7,1.1,-6,84*,1.1,89*
CC(C)(C)c1ccc(/C=N/NC(=S)Nc2cccnc2)cc1,1,-3,1,-3,-1,1,/
O=C(N/N=C/c1ccc(O)c(O)c1)N/N=C/c1ccc(O)c(O)c1,0.51,20,0.8,/,49*,/,72*
CCN1/C(=C\c2ccc3cc(C)ccc3[n+]2CC)Sc2cc(C)c(C)cc21,/,/,/,37,/,0.6,/
COc1cccc(-c2csc(NC(=O)Nc3ccccc3)n2)c1,3.2*,12,0.88,/,-221,/,-111
O=C(NCc1ccccc1)Nc1cccc2ccccc12,1.6,-10,1.1,-8,-65,1.1,/
O=C(N/N=C/c1cccnc1)c1cc(O)c(O)c(O)c1,0.58,-14,1.1,/,42*,/,58*
